Source: paper PMC2718708 (Bioorganic & medicinal chemistry, 2008)
Entries after “also recorded” stand apart in the source; their conditions may differ. Where a SMILES comes first, the peptide text is derived from it. [ ]: non-standard residue; d: D form. Nle = CCCC[C@H](N)C(=O)O

Columns and labels:
Hdm2 [1] = target: T1, Hdm2 (Homo sapiens, UniProt Q00987); conditions: cited from earlier work
[2] = tested on: p53 and Hdm2 in RPE cells; experiment: Cellular p53 and Hdm2 levels in RPE cells by immunoblotting; conditions: for effect on cellular p53 and Hdm2 levels: 1–10 µM, immunoblotting; for effect on cellular p53 and Hdm2 levels / concentration exhibiting greatest increase in p53 and Hdm2: 8 h; for concentration exhibiting greatest increase in p53 and Hdm2: similar to 50 µM ALLN
[3] = Stability of the compound observed while conducting experiments; assay type: physicochemical
[4] = tested on: Hdm2 in p53^−/−mdm2^−/− mouse embryo fibroblasts; assay type: cell-based; conditions: 10 µM, 8 h; Hdm2 under p53-independent CMV promoter
Hdm2 [5] = target: T1, Hdm2; experiment: Hdm2 electrochemiluminescence assay; assay type: biochemical; conditions: for activity in Hdm2 assay: isolated from Hdm2-inhibitory fractions
C8 cells [6] = experiment: Cell death by trypan blue exclusion, wild-type p53 MEFs; assay type: cell-based, mouse; conditions: 5–20 µM, 20 h
[7] = tested on: HCT116-p53^+ and HCT116-p53^− cells; experiment: Killing of HCT116-p53+ compared to HCT116-p53- cells; assay type: cell-based, human; conditions: HCT116-p53+ vs HCT116-p53−; data not shown
C8 cells [8] = experiment: PARP cleavage by immunoblotting, C8 cells; assay type: cell-based, mouse; conditions: 5–20 µM, 14 h
[9] = tested on: U2OS-pG13 cells (p53-responsive luciferase reporter); experiment: p53-responsive luciferase reporter assay in U2OS-pG13 cells; assay type: cell-based, human; conditions: 1–10 µM, 22 h
Outline: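 U2OS-pG13 cells carry endogenous wild-type p53 and a stably expressed p53-responsive luciferase reporter (pG13). They were incubated for 22 h with test compound at 1–10 µM, with adriamycin at 1 µg/ml as reference. Cells were lysed in reporter lysis buffer and spun at 14,000 g for 20 min. Supernatant luciferase was read as RLU. Values are mean and standard deviation of three independent experiments.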

[10] = tested on: p53 in HCT116 colon carcinoma cells; experiment: ALLN-induced ubiquitylated p53 in HCT116 cells expressing wild-type p53; assay type: cell-based, human; conditions: treatment with both 5 and ALLN; data not shown
A9 cells = experiment: Cell death by trypan blue exclusion, p53-deficient MEFs; assay type: cell-based, mouse; conditions: 5–20 µM, 20 h
p53 in U2OS cells = assay type: cell-based, human; conditions: U2OS co-transfected with p53 and Hdm2; 8 h; 50 µM ALLN or 3–15 µM 5
RPE-E1A cells = experiment: Cell death by trypan blue exclusion, RPE-E1A cells; assay type: cell-based, human; conditions: 3–25 µM, 17 h
RPE cells = experiment: Cell death by trypan blue exclusion, parental RPE cells; assay type: cell-based, human; conditions: 3–25 µM, 17 h

T1 sequence (Q00987 whole entry): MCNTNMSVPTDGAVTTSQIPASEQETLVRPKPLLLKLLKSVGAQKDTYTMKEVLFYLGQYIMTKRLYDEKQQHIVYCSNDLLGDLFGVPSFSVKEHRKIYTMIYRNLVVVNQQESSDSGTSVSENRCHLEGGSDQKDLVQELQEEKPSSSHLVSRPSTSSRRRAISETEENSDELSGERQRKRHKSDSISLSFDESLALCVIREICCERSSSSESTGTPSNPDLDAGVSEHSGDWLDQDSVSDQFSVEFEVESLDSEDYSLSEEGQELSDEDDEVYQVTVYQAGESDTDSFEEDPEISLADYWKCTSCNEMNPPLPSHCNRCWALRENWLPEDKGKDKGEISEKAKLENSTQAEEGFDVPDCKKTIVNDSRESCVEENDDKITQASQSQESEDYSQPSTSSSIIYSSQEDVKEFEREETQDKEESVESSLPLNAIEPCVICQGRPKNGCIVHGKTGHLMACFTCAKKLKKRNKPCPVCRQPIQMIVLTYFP

c1ccc2c3ccn4cc5c(cc4c-3nc2c1)CCCC5 [sempervirine]
inhibition of auto-ubiquitylation of Hdm2 (Hdm2 [1]): inhibits auto-ubiquitylation of Hdm2

CSC1=C(CCN)c2nc3ccccc3c3ccnc(c23)C1=O [Compound 4, Diplamine B]
effect on cellular p53 and Hdm2 levels ([2]; RPE cells): increased p53 and Hdm2 in cells in a dose-dependent manner | concentration exhibiting greatest increase in p53 and Hdm2 ([2]; RPE cells): 10 µM | stability [3]: fairly unstable and degraded over time | effect on cellular Hdm2 [4]: increased Hdm2; also recorded: stabilized Hdm2 in MEFs

COc1cc(CCN(C)C)c2c(c1O)SSSSS2 [Compound 1, Isolissoclinotoxin B]
effect on p53 levels ([2]; RPE cells, at 1 µM): did not increase p53 levels | toxicity to RPE cells ([2]; at 10 µM): toxic

COc1c(C)c(CCN(C)C)c2c(c1OC)SSSSS2 [Compound 3, N,N-dimethyl-5-methylvaracin]
activity in Hdm2 assay (Hdm2 [5]): very little activity | effect on cellular p53 and Hdm2 levels ([2]; RPE cells): no discernable cellular effects

NCCc1c2c(c3nccc4c3c1Nc1ccccc1-4)OCS2 [Compound 5, Lissoclinidine B]
cell death (C8 cells [6]): marked increase in cell death; also recorded: selectively kills cells expressing wild-type p53 | p53-dependent killing [7]: p53-dependent killing | PARP cleavage (apoptosis) (C8 cells [8]): cleavage of the poly (ADP-ribose) polymerase (PARP) was observed; also recorded: induces apoptosis in C8 cells | luciferase activity (p53-dependent transactivation) [9]: dose-dependent increase in luciferase activity; also recorded: activates p53 transcription | IC50 (Hdm2 [5]): 98.1 ± 6 µM | effect on ALLN-induced ubiquitylated p53 [10]: prevented the accumulation of ALLN-induced ubiquitylated p53 | effect on cellular p53 and Hdm2 levels ([2]; RPE cells): increased p53 and Hdm2 in cells in a dose-dependent manner | concentration exhibiting greatest increase in p53 and Hdm2 ([2]; RPE cells): 10 µM | cell death (A9 cells): relatively resistant | effect on p53 degradation / p53 level (p53 in U2OS cells): blocked p53 degradation in a dose-dependent manner; also recorded: inhibits Hdm2-mediated p53 degradation | ubiquitylated forms of p53 (p53 in U2OS cells): absent | effect on cellular Hdm2 [4]: increased Hdm2; also recorded: stabilized Hdm2 in MEFs | cell death (RPE-E1A cells): clear dose-dependent increase in cell death; also recorded: selectively kills transformed cells | cell death (RPE cells): no effect

COc1cc(CCN)c2c(c1OC)SSSSS2 [Compound 2, varacin]
activity in Hdm2 assay (Hdm2 [5]): very little activity | effect on cellular p53 and Hdm2 levels ([2]; RPE cells): no discernable cellular effects

CCCC[C@@H](C=O)NC(=O)[C@H](CC(C)C)NC(=O)[C@H](CC(C)C)NC(C)=O [ALLN, N-acetyl-leucyl-leucyl-norleucinal, reference compound] (Ac-Leu-Leu-[Nle]-aldehyde)
effect on p53 degradation / p53 level (p53 in U2OS cells): accumulation of p53 | ubiquitylated forms of p53 (p53 in U2OS cells): higher molecular weight forms of the protein indicative of ubiquitylation
